Data set [1] deals with T1, PABPN1 (Homo sapiens, UniProt Q86U42).
T1 sequence (Q86U42 1-306): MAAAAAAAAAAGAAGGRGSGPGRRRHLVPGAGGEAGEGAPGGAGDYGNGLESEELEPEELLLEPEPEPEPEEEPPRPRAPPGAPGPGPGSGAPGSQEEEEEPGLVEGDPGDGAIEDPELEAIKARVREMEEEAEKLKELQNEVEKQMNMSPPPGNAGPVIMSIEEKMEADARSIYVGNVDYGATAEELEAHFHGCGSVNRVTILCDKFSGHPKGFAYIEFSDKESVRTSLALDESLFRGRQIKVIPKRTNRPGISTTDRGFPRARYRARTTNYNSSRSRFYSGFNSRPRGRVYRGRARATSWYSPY
The data set is described as follows: AlphaScreen specificity counterscreen against PABPN1. In kind it is binding. The note with it: AlphaScreen IC50 MSUT2 compared with PABPN1, in words. The method in brief:
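GST-tagged PABPN1 and MSUT2 zinc-finger construct were expressed in E. coli BL21(DE3) and purified on glutathione-sepharose. AlphaScreen was run in AlphaLISA universal buffer plus 100 mM NaCl with donor beads (10 μg/mL), 250 nM biotinylated poly(A) RNA and 250 nM GST-MSUT2. Compound was pin-added, incubated 30 min at RT in the dark, then acceptor beads were added for 60 min. IC50 was from a four-parameter fit, N=3.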
Background: Bead proximity is the source of the signal in Alpha formats.

Data set [2] deals with MSUT2. Description: Fluorescence polarization orthogonal assay, FAM-poly. The format is binding. A digest of the protocol: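 GST-MSUT2 zinc finger (E. coli BL21(DE3), glutathione-purified) at 125 nM was mixed with 10 nM FAM-poly(A) RNA in PBS, and compound was added. Incubation was 20 min at room temperature, protected from light. Read at ex 485/20, em 528/20; buffer-only background was subtracted and polarization calculated as (F∥−F⊥)/(F∥+F⊥). A parallel run included DTT. N=3 without DTT, N=2 with DTT.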

For data set [3], the system named is HEK-293 cells. The data set is described as follows: Cytotoxicity screen, CellTiter-Glo cell viability. The format is cell-based, human. The note with it: HEK cell model, in words. In general terms: Cellular ATP, detected with luciferase, serves as a proxy for viable cell number.
Data set [4] has as its target MSUT2. The following applies: read-out: Kd of MSUT2 for poly(A); cited from earlier work.
The target of data set [5] is T2, MSUT2 ZF (zinc finger domain) (UniProt Q6PJT7 595-719).
T2 sequence: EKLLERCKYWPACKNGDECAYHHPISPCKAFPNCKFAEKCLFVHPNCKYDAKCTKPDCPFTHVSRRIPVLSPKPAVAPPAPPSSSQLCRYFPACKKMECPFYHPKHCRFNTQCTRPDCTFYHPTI
Description: competition.

Data set [6] has as its target T3, PABPN1 (UniProt Q86U42 1-306).
T3 sequence: T1 sequence (Q86U42 1-306)
Description: competition.

The mark [7] stands for this setting: read-out: IC50 (FP = FP assay), without DTT, 125 nM MSUT2, 10 nM FAM-RNA.
The mark [8] stands for this setting: read-out: IC50 (FP+DTT = FP in the presence of reducing agent DTT), with DTT.

Entries after “also recorded” stand apart in the source; their conditions may differ. Read-outs that look alike come from different tables or passages of the source.

Broadly, the IC50 is the concentration that inhibits the measured activity by half. Take `O=C1C(Cl)=C(Cl)C(=O)c2c(O)ccc(O)c21` [2,3-Dichloro-5,8-dihydroxynapthoquinone, 2,3-dichloro-5,8-dihydroxynapthoquinone]: the “Specificity for MSUT2 versus PABPN1” value in data set [1] is “low specificity for MSUT2”. Moreover, the IC50 in data set [2] (setting [7]) worked out at 1.32 µM; in data set [2] (setting [8]), 1.56 µM.

Regarding `O=C(O)C1=CC(=C(c2ccc(O)c(C(=O)O)c2)c2ccc(O)c(C(=O)O)c2)C=CC1=O` [Aurin tricarboxylic acid, aurin tricarboxylic acid], the “Specificity for MSUT2 versus PABPN1” value in data set [1] is “nonspecifically inhibited MSUT2”. The “Effect on cell viability (toxicity)” value in data set [3] is “relatively high toxicity at high concentrations”. The IC50 in data set [2] (setting [7]) was 7.11 µM; in data set [2] (setting [8]), 7.19 µM.

As for `O=S(=O)(O)c1cc(N=C=S)ccc1C=Cc1ccc(N=C=S)cc1S(=O)(=O)O` [DIDS, 4,4′-diisothiocyanostilbene-2,2′-sulfonic acid], in data set [1], the “Specificity for MSUT2 versus PABPN1” value is given as “low specificity for MSUT2; also recorded: twofold reduction in potency against PABPN1”. The “Effect on cell viability (toxicity)” value in data set [3] is “relatively nontoxic at all doses tested”. Further, the IC50 in data set [2] (setting [7]) was 6.32 µM; in data set [2] (setting [8]), 6.02 µM.

Take `O=c1c2ccccc2[se]n1-c1ccccc1` [ebselen]: the “Inhibitory effect in FP assay in the presence of DTT” value in data set [2] (with reducing agent DTT) is given as “abolished the inhibitory effect”.

One may read the Kd as the constant that tells how readily two partners part at equilibrium. In the case of poly(A), in data set [4], the Kd is 60 ± 15 nM.

B1: unlabeled poly(A) 15-mer (ssRNA)
RNA: AAAAAAAAAAAAAAA
Turning to B1, the values for the IC50 in data set [5] and in data set [6] were 198 nM and 803 nM, respectively.

These data come from article PMC8592089 (SLAS discovery : advancing life sciences R & D, 2020).
